Bioassay records from PubChem.
MT1-MMP act inh: blocks activation of human MT1-MMP. actives 0.061% (n = 360,000). HT1080 RFP-PRO-GFP cells, GFP/RFP ratio fluorescence, overnight; percent of plate control window, DMSO zero. GFP/RFP ratio change, % at 20 µM. P50281. AID 651647;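 active = GFP/RFP ratio change of at least 30% with cell ATP level not reduced by more than half and red fluorescence within 50% of control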
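Test system: HT1080 RFP-PRO-GFP cells; Benchmarks: DMSO and RFP-L50D-GFP cell wells; Timing: cells overnight before dosing, compound overnight, 37 °C, 5% CO2; Compound: one 20 µM compound dose with 1% DMSO; Read-out: GFP/RFP fluorescence ratio.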
SKN-1 block: inhibitors of C. elegans SKN-1. C. elegans VP596 Pgst-4::GFP/RFP ratio, acrylamide-induced, 24 h. inhibition, % at 21.8 µM. actives 0.49% (n = 360,000). AID 624304;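 active = interference check ratio from 0.5 to 1.5 plus GFP to RFP signal ratio inhibition reaching or exceeding a fixed threshold, cut at about 30% in these data, passing the limit was not always enough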
DAGLB inhibitor: blocks human DAGLB lipase activity; actives 0.059% (n = 340,000); inhibition, % at 5.17 µM; AID 504411; HEK293T DAGLB membrane lysate, EnzChek fluorogenic substrate; in the data active = inhibition above about 34%;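 also: 0% = enzyme with vehicle and 100% = wells lacking enzyme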
DDE Tn6 FP inh: disrupts Tn6 cyclic peptide binding to fibrin D-Dimer-E complex; P02675; Fibrin DD(E) TRITC-Tn6 fluorescence polarization displacement; inhibition, % at 8.3 µM; actives 0.21% (n = 370,000); AID 720509;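 active = inhibition above a per-campaign cutoff: mean of compounds within control limits plus 3 SD, cut at about 15% in these data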;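 also: 0% = median of all compound wells on the plate and 100% = blocking peptide control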
Target sequence (P02675 whole entry, looked up): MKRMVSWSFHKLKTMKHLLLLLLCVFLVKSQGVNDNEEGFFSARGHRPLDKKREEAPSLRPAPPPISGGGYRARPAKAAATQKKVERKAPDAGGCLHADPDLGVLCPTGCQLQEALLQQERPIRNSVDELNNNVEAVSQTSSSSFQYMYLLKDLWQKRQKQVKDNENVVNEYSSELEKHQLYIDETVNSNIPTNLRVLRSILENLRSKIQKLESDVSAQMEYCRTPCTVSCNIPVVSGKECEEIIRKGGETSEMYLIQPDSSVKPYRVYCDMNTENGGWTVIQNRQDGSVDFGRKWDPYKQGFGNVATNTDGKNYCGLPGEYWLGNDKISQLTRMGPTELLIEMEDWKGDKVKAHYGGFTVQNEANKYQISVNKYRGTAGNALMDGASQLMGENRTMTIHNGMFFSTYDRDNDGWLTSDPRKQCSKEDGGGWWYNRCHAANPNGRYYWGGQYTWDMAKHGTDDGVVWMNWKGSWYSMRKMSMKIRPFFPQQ
PolyA inh: yeast polyadenylation inhibition; S. cerevisiae SKY197-pL101 polyadenylation reporter, beta-gal luminescence; efflux-impaired pdr1/pdr3 knockout yeast; score 100 = 6 SD above DMSO; activity score, % at 12 µM; actives 0.02% (n = 300,000);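 active = lowest replicate activity score at least 50, where 100 means six control SD above control mean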;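 also: yeast exposed to compound for 9 h at 30 °C; higher score means more reporter readthrough which indicates perturbed polyadenylation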
DDE Tn7 FP inh: DD(E)-Tn7 binding inhibition, primary FP screen | P02675 | inhibition, % at 8.3 µM | FP displacement of FITC-Tn7 peptide from fibrin DD(E); 0% = median of compound wells per plate | actives 0.13% (n = 370,000);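 active = inhibition above the mean of compounds falling within the control limits plus 3 SD of them, cut at about 14% in these data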;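 also: 0% = plate median of compound wells and 100% = 10 µM Aha-Tn7 peptide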
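Also added: labelled Tn7 tracer, 0.1 µM; Assay system: human fibrin DD(E) protein; Amount: 2 µM fibrin DD(E); Schedule: 10 min compound pre-incubation, 3 h probe incubation at room temperature; Repeats: one replicate per compound; Read-out basis: percent inhibition; Measured by: fluorescence polarization of the labelled Tn7 tracer.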
DDE Tn6 FP ctr: DD(E)-Tn6 binding inhibition, counter-screen | actives 2% (n = 680) | AID 720621 | inhibition, % at 8.3 µM | Fibrin DD(E), TRITC-Tn6 fluorescence polarization displacement; 0% = median of compound wells, not DMSO | shares compounds with DDE Tn6 FP inh;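 active = inhibition above the mean of test compounds lying between the control limits plus 3 SD of those, cut at about 14% in these data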;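 also: 0% = median of compound wells and 100% = wells with Aha-Tn7 blocking peptide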
Tn6 DDE conf: DD(E)-Tn6 binding inhibition, FP confirmation; actives 10% (n = 680); FP displacement of TRITC-Tn6 peptide from DD(E); 0% = per-plate median of test wells; shares compounds with DDE Tn6 FP inh; inhibition, % at 8.3 µM;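 active = inhibition above the mean of compounds lying within the control limits plus 3 SD, cut at about 16% in these data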;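 also: 100% = high control wells holding a competing inhibitor peptide at 10 µM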
Numbers without * were called inactive; . = no result given. Only some compounds are listed: those with a hit (about 0.9% of all), similar ones and a draw of the others.

SMILES | MT1-MMP act inh | SKN-1 block | DAGLB inhibitor | DDE Tn6 FP inh | PolyA inh | DDE Tn7 FP inh | DDE Tn6 FP ctr | Tn6 DDE conf
O=C(Nc1ccc(Cl)cc1)Nc1ccccc1C(=O)N1CCCC1 | . | . | . | -6 | . | -1 | . | .
Cc1cc(C(=O)COc2cccc3cccnc23)c(C)n1C | -190 | -9 | -21 | 30* | -8 | 5 | 10 | 6
CCC(C)[C@H](NC(=O)NCc1ccc(Cl)cc1)C(=O)OC (some centres undefined) | 0 | 9 | 5 | 17* | 1 | 4 | -3 | -8
COc1ccccc1CCC(=O)Nc1ncc(C)s1 | -3 | 11 | -2 | 15* | 0 | 3 | -1 | -5
CCOC(=O)c1oc2cccc(O)c2c1C | -5 | 7 | -3 | -2 | 9 | -3 | . | .
CN1/C(=C\C(=S)NC(=O)c2ccccc2Cl)C(C)(C)c2ccccc21 | 53 | 53 | 15 | -1 | -5 | 0 | . | .
COc1cc(OC)cc(-c2c(-c3ccc(F)cc3)c3cc(-c4ccc(SC)cc4)ccc3n2C)c1 | -4 | 11 | 1 | 1 | . | -2 | . | .
NS(=O)(=O)c1ccc(NS(=O)(=O)c2ccc(NC(=O)c3ccc(-c4ccccc4)cc3)cc2)cc1 | 4 | 7 | 3 | 32* | -1 | 5 | 0 | 17*
C[C@H]1COc2c3ccc(I)cc3nn21 | . | . | . | 0 | . | -5 | . | .
Cc1sc2nc(COC(=O)CNC(=O)c3ccccc3Cl)[nH]c(=O)c2c1C | . | . | . | 11 | . | 1 | . | .
Cc1cc(CC(C)C)n(-c2nc3ccccc3c(=O)n2OCC(=O)N(C)C)n1 | 0 | 10 | -4 | -8 | . | -1 | . | .
COC(=O)[C@]12C[C@H](CC(=O)N3CCN(C(=O)C4CC4)CC3)C(=O)N(Cc3ccco3)C1=C[C@H](C(C)(C)C)O[C@@H]2C | . | . | . | 4 | . | 3 | . | .
CC(C)Cn1c2c(c(O)c(C(=O)Nc3ccc(F)cc3)c1=O)CCCC2 | -3 | 1 | -5 | 16* | -3 | -3 | 1 | -3
COC(=O)CSc1nnc(-c2cccs2)o1 | . | . | . | 1 | . | 5 | . | .
CC(=O)C1=C(O)C(=O)N(c2cc(C(C)(C)C)on2)C1c1ccc(C(C)C)cc1 (centres undefined) | 4 | 0 | 22 | . | -5 | . | . | .
CCOc1ccc(C(=O)CSc2nnc3ccccn23)cc1 | -1 | 3 | 1 | 3 | 7 | -2 | . | .
Nc1c(C(=O)O)ccc2c1C(=O)c1ccccc1C2=O | 31 | 61 | 30 | 15 | -9 | 3 | . | .
Cc1ccccc1N(C)C(=O)CN1CCN(c2nc(-c3ccccc3)cs2)CC1 | . | . | . | -2 | . | -3 | . | .
CCN(c1ccccc1)S(=O)(=O)c1cc(C(=O)NCC(c2ccc(OC)cc2)N(C)C)ccc1C (centres undefined) | -7 | 1 | 1 | 17* | . | 6 | -1 | -8
COc1cccc(-c2nc3ccc([N+](=O)[O-])cc3o2)c1 | -6 | 0 | -1 | -1 | -2 | 9 | . | .
O=C(O)CCCNc1cc(N2CCN(C(=O)c3ccco3)CC2)c2noc3c2c1C(=O)c1ccccc1-3 | -22 | 47 | 3 | 32* | -24 | -1 | -9 | 58*
Cc1ccc(CSc2ncn(-c3ccccc3)n2)cc1 | 10 | 10 | -9 | 16* | -11 | 1 | 4 | -2
O=S(=O)(Nc1ccc(Cl)cc1NS(=O)(=O)c1ccccc1)c1ccccc1 | -4 | -9 | 29 | 19* | . | 9 | 4 | 1
COc1ccc(N=Nc2ccc(O)c3ncccc23)cc1 | 8 | -3 | 26 | -5 | 29 | 2 | . | .
O=C(O)Cn1cc(/C=C2/SC(=O)N(CC(=O)N3CCCCCC3)C2=O)c2ccccc21 | . | . | . | 15* | 2 | 1 | 2 | -1
SMILES | MT1-MMP act inh | SKN-1 block | DAGLB inhibitor | DDE Tn6 FP inh | PolyA inh | DDE Tn7 FP inh | DDE Tn6 FP ctr | Tn6 DDE conf
COc1cc(OC)c(OC)cc1/C=N/NC(=O)CCc1c(C)n[nH]c1C | -3 | 2 | 0 | 16* | 0 | 4 | -1 | -5
CCCCN(C)C(=O)CNc1nnnn1-c1ccccc1 | . | . | . | 5 | . | 2 | . | .
CCCC(=Nc1ccc(N)cc1)C1=C(O)C(C(=O)OC)C(C)(C)CC1=O (centres undefined) | 25 | 6 | 8 | 126* | 5 | 4 | 5 | 17*
COC(=O)c1nnn(-c2ccccc2)c1N | 3 | 2 | -2 | -2 | 16 | -6 | . | .
COc1ccc(-c2nnc(SCC(=O)Nc3ccc4cn[nH]c4c3)n2Cc2ccco2)cc1 | . | . | . | -3 | . | 2 | . | .
O=c1oc(Nc2cccc(F)c2)nc2ccccc12 | 4 | 15 | 9 | -5 | 1 | -3 | . | .
Cc1ccc(C(=O)NCC(=O)OC(C)C(=O)NC2CCCc3ccccc32)cc1 (centres undefined) | 3 | 15 | 4 | 16* | -3 | 6 | 4 | -5
COc1cc(OC)cc(-c2c(-c3ccc(F)cc3)c3cc(-c4ccc5c(c4)OCCO5)ccc3n2C)c1 | -2 | 13 | -9 | 53* | . | -1 | -8 | -6
COC(=O)c1c[nH]c(=O)c2ccccc12 | 1 | 0 | 2 | 16* | -3 | 2 | 4 | -4
CCCCCCSc1cccc(-c2nc3ccc(C)cn3c2NCc2ccccc2)c1 | 1 | 1 | -15 | 16* | -7 | 4 | 10 | 6
CCC(CC)C(=O)Nc1cccc(C(=O)Nc2ccc(S(=O)(=O)Nc3ccc(C)cc3)cc2)c1 | -14 | 5 | 0 | 19* | 23 | -3 | -2 | -8
O=S1(=O)c2c(cccc2N2CCSCC2)Oc2ccccc2CN1Cc1cn(Cc2cccc(F)c2)nn1 | . | . | . | -2 | . | 0 | . | .
CCc1nc2ccc(C(=O)NCCc3ccc(OC)c(OC)c3)cc2nc1CC | 4 | 0 | -1 | 1 | -1 | 0 | . | .
Clc1ncccc1-c1nnn(-c2ccccc2)n1 | 3 | 26 | -13 | 9 | -5 | 2 | . | .
CNC(=O)C[C@H]1CC[C@H]2[C@@H](COc3ccc(NC(=O)Nc4ccccc4)cc3C(=O)N2C)O1 | . | . | . | 1 | . | -1 | . | .
